EWS-Fli block: blocks EWS/Fli oncoprotein-driven transcription | A673 NR0B1-luciferase reporter, viability-normalised | inhibition, % at 12.6 µM | 350,000 tested, 0.67% active | AID 651661;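 active = mean inhibition of at least 50% after viability correction, with every replicate also passing that limit; inconclusive = mean reaches 50% but only one of two replicates passes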;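 also: firefly luciferase signal divided by Alamar Blue viability fluorescence both relative to DMSO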
Glyco luc inh: N-linked glycosylation inhibition. D54 ERlucT glycosylation luciferase reporter, 24 h; percent of 100 nM tunicamycin response. 360,000 tested, 0.23% active. reporter increase, % at 12.5 µM;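 active = mean luciferase reporter signal, scaled so untreated is 0 and the glycosylation-blocking control 100, at or above a set limit in every replicate; inconclusive = mean reaches the limit but not every replicate does; inactive = mean below the limit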;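 also: luciferase carries N-glycosylation sites so blocking glycosylation raises the light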
PAX8 reporter: inhibitors of PAX8 transcriptional activity in RMG-I cells; RMG-I TPO-luciferase reporter, SteadyGlo, 24 h; inhibition, % at 12.6 µM; 360,000 tested, 1.2% active; AID 652154;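 active = mean replicate inhibition at least 60% with every replicate also reaching 60%; inconclusive = only one of the two criteria is met; inactive = mean below 60% and not all replicates reaching 60%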;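 also: luciferase light reporting Pax8 driven TPO promoter activity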
MLL AF4-AF9 inh: inhibitors of human MLL-AF4/AF9 interaction. P42568. AlphaScreen, biotin-AF4 peptide binding to FLAG-AF9. inhibition, % at 10 µM. 350,000 tested, 0.47% active. AID 651704;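 active = every replicate reaching a set inhibition limit, whatever the replicate mean, cut at about 25% in these data; inconclusive = mean inhibition reaches that limit but some replicates miss it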
Target sequence (P42568 whole entry, looked up): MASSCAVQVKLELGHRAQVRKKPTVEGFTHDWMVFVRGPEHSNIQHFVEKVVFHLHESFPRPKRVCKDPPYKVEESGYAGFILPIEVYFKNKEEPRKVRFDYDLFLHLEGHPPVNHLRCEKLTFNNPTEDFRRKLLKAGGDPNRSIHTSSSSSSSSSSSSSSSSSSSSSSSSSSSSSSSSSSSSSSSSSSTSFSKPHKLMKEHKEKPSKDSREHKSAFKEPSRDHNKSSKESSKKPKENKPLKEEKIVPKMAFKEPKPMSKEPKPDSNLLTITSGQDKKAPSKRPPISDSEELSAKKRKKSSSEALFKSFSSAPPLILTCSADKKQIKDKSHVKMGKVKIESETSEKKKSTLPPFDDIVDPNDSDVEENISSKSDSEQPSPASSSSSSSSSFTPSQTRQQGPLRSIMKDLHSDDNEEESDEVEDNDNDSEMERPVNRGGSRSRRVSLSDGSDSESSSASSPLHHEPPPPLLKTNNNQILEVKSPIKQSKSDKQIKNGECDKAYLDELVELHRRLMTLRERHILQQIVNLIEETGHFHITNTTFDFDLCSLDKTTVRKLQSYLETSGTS
HIV Env fusion: blocks HIV Env-driven cell-cell fusion; 360,000 tested, 1.1% active; inhibition, % at 12.3 µM; HeLa-JRFL Env/CEM21 cell fusion, luciferase; AID 651610;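 active = mean replicate inhibition score of at least 50 and every replicate individually at or above 50; inconclusive = only one of the two criteria met; inactive = mean below 50 and not all replicates reaching 50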
FN deposit inh: fibronectin deposition inhibition | AH1F fibroblasts, Alexa488-fibronectin deposition fluorescence, overnight | inhibition, % at 12.6 µM | 350,000 tested, 0.086% active;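 active = mean inhibition across replicates of 30% or more, regardless of how many single replicates reach that level; inconclusive = mean under 30% yet at least half of replicates reach 30%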
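Test system: AH1F fibroblast monolayer depositing Alexa488-labelled fibronectin into matrix. Input: 10000 cells per well. Technique: fluorescence, ex 485 nm, em 525 nm. Buffer or medium: DMEM plus 2% serum, read in PBS. Timing: 1 h cell adhesion before compound, then overnight fibronectin incubation. Compound: single dose, pinned. Read-out basis: inhibition from reduced deposited-fibronectin fluorescence.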
Numbers stand for hits; i = inactive; ? = inconclusive; nt = no result shown; [ ] = remark or other dose. A selection: hits, their analogues and other compounds. The true share with any hit is near 2.5%.

SMILES	EWS-Fli block	Glyco luc inh	PAX8 reporter	MLL AF4-AF9 inh	HIV Env fusion	FN deposit inh
Cc1noc(C)c1NC(=O)N(C)C[C@@H]1Oc2c(NS(=O)(=O)c3cccs3)cccc2C(=O)N([C@@H](C)CO)C[C@@H]1C	i	nt	nt	i	nt	i
Cc1ccccc1OCC(=O)N/N=C/c1ccc([N+](=O)[O-])o1	i	i	i	i	i	i
C[N+](C)(C)CCC(=O)N1C/C(=C/c2ccccc2)C(=O)/C(=C\c2ccccc2)C1	58	i	i	i	i	i
COc1ccc(S(=O)(=O)Nc2ccc3c(c2)CC(=O)N([C@H](C)CO)C[C@H](C)[C@H](CN(C)S(=O)(=O)c2ccc(C)cc2)O3)cc1	i	nt	i	i	99.4[16.7 µM]	nt
CO[C@@H]1CN(C)C(=O)c2cc(NC(=O)c3cnccn3)ccc2OC[C@H](C)N(C(=O)C2CC2)C[C@@H]1C	i	nt	i	i	i	i
O=C(Cc1cccs1)N/N=C/C=C\c1ccccc1[N+](=O)[O-]	i	i	i	i	i	nt
COCC#Cc1ccc(CC[C@H]2O[C@H]3CC[C@H](CO)O[C@H]3C[C@H]2n2cc(C3(O)CCCC3)nn2)cc1	i	nt	i	i	nt	nt
Cc1cc(Sc2ccc([N+](=O)[O-])cn2)ccc1Br	i	i	i	i	i	i
Cc1nc(SCC(=O)N(C)C2(C#N)CCCCC2)c2ccccc2n1	i	i	62	i	nt	i
O=C(NCc1ccccc1)[C@@H]1CCCN1C(=O)[C@@H]1CCCN1C(=O)c1cccc2ccccc12	i	nt	i	i	74.7	i
CO[C@H]1CN(C)C(=O)c2cc(NC(=O)NC(C)C)ccc2OC[C@@H](C)N(CC2CC2)C[C@H]1C	i	nt	i	i	i	i
CCOc1ccc2nc(NC(=O)Nc3ccccc3)sc2c1	nt	i	nt	nt	i	nt
O=S(=O)(N[C@@H]1CC[C@H](CCn2cc(-c3ccccn3)nn2)O[C@H]1CO)c1cccc(F)c1	i	nt	i	i	i	i
CC(=O)N(Cc1ccc(F)cc1)C1=C(NCCc2ccccc2)C(=O)c2ccccc2C1=O	nt	i	105	nt	84	42
O=C(NNc1nc2ccccc2s1)Nc1ccc(Cl)c(Cl)c1	i	i	64.4	i	i	i
CN(C)S(=O)(=O)c1cccc(NC(=O)CNc2cccc(S(=O)(=O)N3CCCCC3)c2)c1	i	i	i	i	64	i
CC(C)CC1NC(=S)N(Cc2ccccc2)C1=O (stereo not drawn)	i	i	90	i	i	i
CNC(=O)C[C@H]1CC[C@@H]2[C@@H](COc3ccc(NC(=O)c4cccs4)cc3C(=O)N2C)O1	i	nt	i	nt	i	i
COc1cccc(CNC(=O)C[C@@H]2C=C[C@H](NC(=O)C3CCC3)[C@H](CO)O2)c1	i	nt	i	i	65[16.7 µM]	nt
Cc1ccc(S(=O)(=O)N2CCCCC2)cc1NC(=O)CCNC(=O)c1ccc([N+](=O)[O-])cc1	i	i	i	i	58.7	i
CCCNc1nc2ccccc2n2c(C)nnc12	i	40	i	i	i	i
COc1ccc(OC)c(-c2nnc3n2N=C(c2ccc(OC)c(OC)c2)CS3)c1	55.8	?	i	i	i	i
CC1CCN(c2ccc(NC(=O)c3ccc([N+](=O)[O-])o3)cc2)CC1	i	i	i	i	nt	i
Cc1ccc(NC(=O)CCCCCC2NC(=O)NC2C)cc1 (stereo not drawn)	i	i	nt	97.1	nt	nt
CCOC(=O)/C=C/[C@H]1CC2(CCO1)SCCCS2	i	i	i	i	69	i
SMILES	EWS-Fli block	Glyco luc inh	PAX8 reporter	MLL AF4-AF9 inh	HIV Env fusion	FN deposit inh
COC(=O)C1=C(C)N(Cc2cccc(C(F)(F)F)c2)C(=NCc2ccc(OC)cc2)NC1c1ccccc1 (stereo not drawn)	i	nt	i	i	55.1	i
COc1ccc(Nc2c([N+](=O)[O-])ccc3c2=NC2(CCCCC2)N=3)cc1	i	i	i	34	i	i
CCN(CC)CC(C)(C)C(=O)/C=C/c1ccc(/C=C/C(=O)C(C)(C)CN(CC)CC)cc1	71	i	123	i	55	46
Cc1cccc(C(=O)OCC(=O)c2c(N)n(CC(C)C)c(=O)n(C)c2=O)c1O	i	i	i	i	60	nt
Cc1ccccc1-c1nc(-c2ccccn2)no1	83.0	i	72.6	i	i	i
CCCNC(=O)N[C@@H]1CC[C@H](CC(=O)NC2CCC2)O[C@H]1CO	i	nt	i	i	i	i
COc1ccc(CC(=O)Nc2cccc(S(=O)(=O)N3CCCCCC3)c2)cc1OC	nt	i	i	nt	68	i
O=C(/C=C/c1ccncc1)c1ccc2c(c1)OCCO2	i	70	i	i	i	i
CCC(=O)N[C@@H]1C=C[C@H](CC(=O)NCc2ccccc2F)O[C@@H]1CO	i	nt	i	i	i	nt
COCCNC(=O)C[C@@H]1CC[C@@H]2[C@H](COC[C@H](O)CN2Cc2cccc(-c3ccncc3)c2)O1	i	nt	i	i	i	i
O=C(c1cc(COc2ccc3ncccc3c2)on1)N1CCCC(O)C1 (stereo not drawn)	i	i	i	i	i	nt
COc1ccccc1NS(=O)(=O)c1cccc(NC(=O)NCCCl)c1	i	i	i	i	i	i
CC(C)(C)NC(=O)C(c1ccc(C#N)cc1)n1c(=O)c(-c2cc3ccccc3[nH]2)nc2ccccc21 (stereo not drawn)	i	nt	65	i	i	i
Cc1cc(Nc2ccc3c(c2)OCCO3)c2ccccc2n1	i	i	88	i	nt	i
Cc1[nH]nc2nc(SCC(=O)NC3CCCCC3)n(-c3ccc(Br)cc3)c(=N)c12	nt	i	109	i	i	i
COc1ccc(-c2nc(-c3cccs3)no2)cc1	82.5	i	i	i	i	i
Cc1ccc(N2C(=O)N3[C@H](c4cccc(C)c4)[C@@H]4C(=O)N(Cc5ccccc5)C(=O)[C@@H]4[C@]3(C)C2=O)cc1	i	i	i	i	81	i
C[C@H](CO)N1C[C@H](C)[C@H](CN(C)C(=O)c2cccnc2)Oc2cc(C3=CCCC3)ccc2S1(=O)=O	i	nt	nt	i	i	i
O=C(Cn1ncc(Cl)c(Cl)c1=O)Nc1ccc2c(c1)OCO2	i	i	89.4	i	i	i
C[C@H]1CNC(=O)c2c(C(=O)N(C)Cc3ccccc3)ncn21	i	nt	i	i	i	i
CCCS(=O)(=O)NC(=O)C1(C)CCCN(C(=O)COc2ccc(Cl)cc2Cl)C1 (stereo not drawn)	i	i	nt	i	i	i
